As usually defined, the Ki is the dissociation constant of the complex between target and ligand, obtained from inhibition or displacement. As a reminder, the IC50 is the concentration that gives 50% inhibition. What is called viability is a read-out of living cells in per cent, often relative to untreated cells.

Each structure is given as a SMILES string. Where only a bound is given, the exact number is not on record here.

In data set [1] the target is T1, Ectonucleotide pyrophosphatase/phosphodiesterase family member 1 (Homo sapiens, UniProt P22413).
T1 sequence (P22413 whole entry): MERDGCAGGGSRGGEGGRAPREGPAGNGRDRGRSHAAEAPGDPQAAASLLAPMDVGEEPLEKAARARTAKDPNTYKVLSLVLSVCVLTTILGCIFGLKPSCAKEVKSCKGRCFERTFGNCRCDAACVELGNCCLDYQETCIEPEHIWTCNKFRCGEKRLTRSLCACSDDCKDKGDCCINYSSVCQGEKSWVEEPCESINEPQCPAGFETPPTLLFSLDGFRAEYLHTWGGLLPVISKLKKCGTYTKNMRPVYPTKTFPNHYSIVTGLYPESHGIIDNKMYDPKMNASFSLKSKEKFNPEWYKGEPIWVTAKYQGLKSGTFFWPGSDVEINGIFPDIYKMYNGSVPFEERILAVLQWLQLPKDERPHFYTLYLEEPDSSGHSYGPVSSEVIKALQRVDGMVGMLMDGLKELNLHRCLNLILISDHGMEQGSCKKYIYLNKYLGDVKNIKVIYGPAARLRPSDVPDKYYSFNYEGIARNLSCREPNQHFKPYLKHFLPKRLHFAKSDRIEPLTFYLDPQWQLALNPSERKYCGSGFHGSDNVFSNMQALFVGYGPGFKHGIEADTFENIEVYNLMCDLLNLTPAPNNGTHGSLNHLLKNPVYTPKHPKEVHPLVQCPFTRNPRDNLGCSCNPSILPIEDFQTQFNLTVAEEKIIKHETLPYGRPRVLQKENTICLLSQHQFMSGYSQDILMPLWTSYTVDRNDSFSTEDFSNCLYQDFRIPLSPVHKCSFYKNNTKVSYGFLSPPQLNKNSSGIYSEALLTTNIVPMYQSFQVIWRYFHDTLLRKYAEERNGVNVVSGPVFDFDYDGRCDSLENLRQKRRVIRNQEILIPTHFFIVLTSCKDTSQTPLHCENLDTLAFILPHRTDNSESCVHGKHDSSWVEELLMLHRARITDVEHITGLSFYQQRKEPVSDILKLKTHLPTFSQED
The data set is described as follows: Noncompetitive inhibition of human recombinant NPP1 by Dixon plot analysis. The essentials:
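Same human NPP1 assay at fixed inhibitor concentrations. Dixon plots run at p-nitrophenyl phenyl phosphonate 0.4, 0.6, 0.8 and 1.0 mM, and Lineweaver–Burk plots from initial velocities. Secondary replots were slope versus 1/[S], and 1/Vmaxapp or slope versus inhibitor. Ki is the mean of five values from these plots; points are means of three experiments.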

The nature of data set [2]: Inhibition of snake venom NPP1 assessed as release of p-nitrophenol after 30 mins by microtitre plate spectrophotometry. On the set-up: species or system Naja naja. The essentials: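 Substrate: 0.33 mM bis-(p-nitrophenyl) phosphate. p-Nitrophenol release read at 410 nm, 37 °C, after 30 min incubation. Initial rates taken as OD/min change, run in triplicate. Cysteine and EDTA served as positive controls.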

Data set [3] addresses T1, Ectonucleotide pyrophosphatase/phosphodiesterase family member 1. The data set is described as follows: Inhibition of human recombinant NPP1 assessed as release of p-nitrophenol by microtitre plate spectrophotometry. The method in brief:
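Soluble catalytic extracellular domain of human NPP1. Substrate p-nitrophenyl phenyl phosphonate in 20 mM Tris–HCl pH 8.0, 0.5 M NaCl, 1 mM CaCl2. p-Nitrophenol release read at 405 nm, 37 °C, microtitre plate. Triplicates; IC50 given with SEM of 3–5 experiments.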

Data set [4] is described as follows: Noncompetitive inhibition of snake venom NPP1 by Dixon plot analysis. Details: species or system Naja naja; call rule not given here.
Data set [5] can be described thus: Cytotoxicity against human neutrophils assessed as cell viability up to 200 ug/mL after 30 mins by WST1 assay. The data set is classed as cell-based, Neutrophil. The essentials: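 Neutrophils isolated from heparinized venous blood of healthy volunteers (Ficoll sedimentation, ammonium chloride 0.83% RBC lysis), 1 × 10^7 cells/mL, exposed to compounds at 200–12.5 µg/mL (five concentrations) for 30 min. Then WST-1 0.25 mM, 3 h at 37 °C with shaking, absorbance 450 nm. Mean of five replicates; % viability relative to untreated control.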
(Formazan colour is commonly taken as a measure of viable cells.)

For `Oc1ccc(-c2n[nH]c(=S)s2)cc1`, the Ki in data set [1] is 850 µM; in data set [4], 350 µM. For the same compound, the half-maximal inhibitory concentration (IC50) amounted to 390 µM in data set [2] (read-out: IC50) and 900 µM in data set [3].

`Oc1ccc(-c2nn(Cc3ccccc3)c(=S)s2)cc1`: the half-inhibitory concentration (IC50) entry in data set [2] is reported as “Not Active”.

Consider `S=c1[nH]nc(-c2ccncc2)s1`, for which the figures for the IC50 in data set [2] (read-out: IC50) and in data set [3] were 660 µM and 998 µM, respectively. The compound further displayed a Ki in data set [4] of 525 µM.

`CCCOc1ccc(-c2nn(CC)c(=S)s2)cc1`: in data set [2], the IC50 result is recorded as “Not Active”.

As for `S=c1[nH]nc(C(c2ccccc2)c2ccccc2)s1`, the IC50 in data set [2] (read-out: IC50) was above 1000 µM.

Turning to `S=c1[nH]nc(-c2cccc(OCc3ccccc3)c2)o1`, in data set [1], the inhibition constant Ki turned out to be 360 µM. In addition, the values for the IC50 in data set [2] (read-out: IC50) and in data set [3] were above 1000 µM and 494 µM, respectively.

For the compound `S=c1[nH]nc(-c2ccncc2)o1`, the IC50 in data set [2] (read-out: IC50) is above 1000 µM.

Consider `CCCCCCCCn1nc(-c2ccc(OCc3ccccc3)cc2)oc1=S`, for which the IC50 in data set [2] (read-out: IC50) is above 1000 µM.

In the case of `S=c1[nH]nc(Cc2n[nH]c(=S)o2)o1`, the IC50 was 850 µM in data set [2] (read-out: IC50) and above 1000 µM in data set [3]. The compound also showed an inhibition constant Ki in data set [4] of 500 µM.

For the compound `Oc1cccc(-c2n[nH]c(=S)o2)c1`, the IC50 in data set [2] (read-out: IC50) amounted to 1000 µM. Besides, the Ki in data set [4] turned out to be 1050 µM.

Turning to `CCCn1nc(-c2ccc(O)cc2)sc1=S`, in data set [2], the IC50 result was “Not Active”.

For the compound `CC(C)(C)[Si](C)(C)Oc1ccc(-c2n[nH]c(=S)o2)cc1`, the Ki in data set [1] was determined as 360 µM; in data set [4], 375 µM. Also, the IC50 amounted to 383 µM in data set [2] (read-out: IC50) and 368 µM in data set [3]. For the same compound, in data set [5], the viability at 0.5 h was above 90%.

Consider `S=c1[nH]nc(CCCc2n[nH]c(=S)o2)o1`, for which the inhibitory constant (Ki) came to 150 µM in data set [1] and 450 µM in data set [4]. Moreover, the results for the IC50 in data set [2] (read-out: IC50) and in data set [3] were 429 µM and 467 µM, respectively.

On to `S=c1sc(-c2ccc(OCc3ccccc3)cc2)nn1Cc1ccccc1`, for which the IC50 result in data set [2] is on record as “Not Active”.

For `CC(C)(C)[Si](C)(C)Oc1ccc(-c2n[nH]c(=S)s2)cc1`, the half-inhibitory concentration (IC50) in data set [2] (read-out: IC50) was 66.5 µM; in data set [3], above 1000 µM. Also, in data set [5], the viability at 0.5 h was above 90%. In data set [4], this compound registered a Ki of 100 µM.

Take `S=c1[nH]nc(-c2ccc(OCc3ccccc3)cc2)o1`: the Ki amounted to 850 µM in data set [1] and 1400 µM in data set [4]. For the same compound, the IC50 turned out to be 900 µM in data set [2] (read-out: IC50) and 628 µM in data set [3].

With `S=c1[nH]nc(Cc2n[nH]c(=S)s2)s1`, in data set [2] (read-out: IC50), the IC50 came out at 839 µM. Also, in data set [5], the viability at 0.5 h is above 90%. This compound registered a Ki in data set [4] of 1050 µM.

Regarding `Oc1ccc(-c2n[nH]c(=S)o2)cc1`, the half-maximal inhibitory concentration (IC50) in data set [2] (read-out: IC50) worked out at 960 µM. Besides, the Ki in data set [4] was 1150 µM.

These data come from ChEMBL document CHEMBL1152665, “1,3,4-Oxadiazole-2(3H)-thione and its analogues: a new class of non-competitive nucleotide pyrophosphatases/phosphodiesterases 1 inhibitors” (Bioorg Med Chem, 2009).
